Env fusion inh: HIV envelope-mediated fusion inhibition; AID 651610; inhibition, % at 12.3 µM; actives 1.1% (n = 360,000); HeLa-JRFL Env/CEM21 cell fusion, luciferase;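 active = mean replicate inhibition score of at least 50 and every replicate individually at or above 50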
FGF22 binding: shifts melting point of recombinant human FGF22; Q9HCT0; activity (Tm shift, normalised), % at 9.99 µM; actives 1.5% (n = 340,000); recombinant FGF22 thermal shift, SYPRO orange fluorescence; percent of sucrose octasulfate shift, DMSO zero;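 active = mean Tm shift, scaled 0 neutral to 100 positive control, at about 1.3% or above, every replicate too, limit read from the data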
Target sequence (Q9HCT0 whole entry, looked up): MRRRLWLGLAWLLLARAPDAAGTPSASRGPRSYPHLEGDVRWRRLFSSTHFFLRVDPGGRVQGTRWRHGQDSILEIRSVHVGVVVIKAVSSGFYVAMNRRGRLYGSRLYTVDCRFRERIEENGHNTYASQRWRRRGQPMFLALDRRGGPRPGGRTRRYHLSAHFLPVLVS
Cneo AK release: Cryptococcus neoformans lysis via adenylate kinase release. AID 651654. C. neoformans lysis, adenylate kinase release luminescence, 4 h; normalised: neutral wells 0, clomiphene wells 100. actives 0.2% (n = 360,000). lysis activity, % at 15 µM;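 active = mean lysis activity across replicates of at least 80%, whatever share of replicates individually reach that level; inactive = mean lysis activity below 80%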
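Test system: log-phase Cryptococcus neoformans yeast cells. Input: 5 × 10^6 yeast cells/mL. Medium: fresh YPD growth medium. Doses: single dose. Incubation: static 4 h at 37 °C with compound, 1 h detection. Measured by: luminescent adenylate kinase detection reagent. Read-out: signal increase indicating cell lysis. Benchmarks: Clomiphene.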
PGC1a acetyl inh: modulators of PGC1a acetylation | U2OS PGC1a acetylation, AlphaScreen anti-acetyl-lysine; with virally co-expressed GCN5 acetyltransferase | inhibition, % at 15.6 µM | actives 0.17% (n = 350,000);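 active = every replicate shows inhibition of at least 40%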
rRNA inh HTS: inhibitors of bacterial rRNA selective over humanized ribosomes; E. coli WT GFP vs humanized-ribosome RFP mutants, fluorescence, 24 h; hits give low values; DMSO median 0, no signal -100; GFP signal change (wild-type ribosome), % (no concentration beside the values); actives 1.6% (n = 350,000);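 active = significant combined selectivity score with lowered wild-type GFP, culture density cut under 30%, mutant RFP and density less affected; inactive = any of these conditions unmet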
ERAP1 HTS inh: inhibitors of human ERAP1 aminopeptidase | actives 0.15% (n = 340,000) | recombinant ERAP1, Leu-AMC fluorescence, 60 min | AID 652197 | inhibition, % at 10.7 µM | Q9NZ08;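 active = mean replicate inhibition of at least 30%, or all replicates individually reaching that 30% level; inactive = mean below 30% and not every replicate reaching it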
Of the large screens only hits and unclear results are named; the others gave an inactive call; [ ] = dose if it differs, or a comment. A selection: hits, their analogues and other compounds. The true share with any hit is near 3.5%.

CCN(CC)C(=O)c1nc[nH]c1C(=O)N1CCC(C)CC1	FGF22 binding 9.1
COc1ccc(N(CC(=O)Nc2ccc(F)cc2)S(=O)(=O)c2ccccc2[N+](=O)[O-])c(OC)c1	FGF22 binding 43.4 (no result: Cneo AK release, PGC1a acetyl inh)
O=S(=O)(c1ccc(Br)cc1)c1nc(-c2ccco2)oc1NCC1CCCO1 (stereo unspecified)	FGF22 binding 43 (no result: Cneo AK release, rRNA inh HTS)
CCCCC(=O)Nc1ccc(NC(=O)c2ccc([N+](=O)[O-])cc2)cc1OC	none (no result: Cneo AK release, PGC1a acetyl inh)
O=C(Nc1ccc2c(c1)OCO2)c1ccc(Cl)c(S(=O)(=O)N2CCOCC2)c1	none (no result: PGC1a acetyl inh)
COc1cccc(S(=O)(=O)N(C)C[C@@H]2OCc3ccccc3-c3c(n(C)c4ccccc34)C(=O)N([C@@H](C)CO)C[C@@H]2C)c1	Env fusion inh 60.2[16.7 µM]
CCN(C[C@H]1N[C@@](C)(C(=O)OC)[C@H]2C(=O)N(Cc3ccccc3)C(=O)[C@@H]12)S(=O)(=O)c1ccc(C(C)(C)C)cc1	Env fusion inh 84
COc1ccc(C2=NOC(Cn3nc(-c4ccccc4)cc3C(=O)NCc3cccc(Br)c3)C2)cc1 (stereo unspecified)	none (no result: ERAP1 HTS inh)
CCCOc1ccc2ccccc2c1/C=C1\SC(=O)NC1=O	PGC1a acetyl inh 76
Cc1cccc(NC(=O)CN2C(=O)N/C(=C/c3cc(C)n(C)c3C)C2=O)c1	FGF22 binding 44 (no result: Cneo AK release, PGC1a acetyl inh)
COc1ccc(OC)c(NC(=O)Nc2c(O)ccc3ccccc23)c1	rRNA inh HTS -27 (no result: PGC1a acetyl inh)
CCOC(=O)C1=C(C)N(c2ccccc2)C(=O)NC1c1cccc([N+](=O)[O-])c1 (stereo unspecified)	none (no result: FGF22 binding, rRNA inh HTS, ERAP1 HTS inh)
CCn1c2ccc(C)cc2c2nnc(NN)nc21	none (no result: FGF22 binding, rRNA inh HTS, ERAP1 HTS inh)
COc1ccc(N(CC(=O)Nc2cc(C)cc(C)c2)S(=O)(=O)c2ccccc2[N+](=O)[O-])c(OC)c1	none (no result: Cneo AK release)
COc1ccc2nc(Nc3nc(C)c(C(C)=O)s3)sc2c1	none (no result: FGF22 binding, rRNA inh HTS, ERAP1 HTS inh)
O=C(Cc1ccncc1)N[C@H]1CC[C@@H](CCn2cc(-c3ccccc3F)nn2)O[C@@H]1CO	Env fusion inh 72[16.7 µM]
CC(C)C[C@H]1CNC(=S)N1C[C@H]1CCCN1C[C@H](Cc1ccccc1)N1C[C@H](Cc2ccc(O)cc2)N(CC2CCCCC2)C1=S	none (no result: ERAP1 HTS inh)
Cc1ccc(S(=O)(=O)N(C)C[C@@H]2Oc3c(NC(=O)Nc4ccc(C(F)(F)F)cc4)cccc3C(=O)N([C@H](C)CO)C[C@@H]2C)cc1	none
CCOC(=O)C1CCN(C(=O)c2cc3c(=O)n4cccc(C)c4nc3s2)CC1	rRNA inh HTS -19 (no result: PGC1a acetyl inh)
CCN1C(=O)[C@H]2[C@@H](c3ccc(-c4ccc(OC)cc4)cc3)N3CCCC[C@@]3(C(=O)OC)[C@H]2C1=O	none
CN(CC(=O)Nc1ccccc1C(F)(F)F)C(=O)CSc1nnc(-c2ccncc2)n1C	ERAP1 HTS inh 35 (no result: Env fusion inh)
COc1ccc(/C=C/C(=O)NCCCN2CCOCC2)cc1	none
CC1(C)Cc2cccc(Oc3cc(NN4CCCCC4)c([N+](=O)[O-])cc3[N+](=O)[O-])c2O1	Env fusion inh 72
NC(=NCCc1c[nH]c2ccccc12)NS(=O)(=O)c1ccc2ccccc2c1	none (no result: FGF22 binding, Cneo AK release, PGC1a acetyl inh, rRNA inh HTS, ERAP1 HTS inh)
COC(=O)C1=C(C)N(Cc2ccccc2)C(=S)NC1c1cccc(OC)c1 (stereo unspecified)	rRNA inh HTS -29 (no result: Cneo AK release, PGC1a acetyl inh)
O=C1N/C(=C\c2ccccc2)C(O)=C1C=NCc1ccccc1	none (no result: FGF22 binding, rRNA inh HTS, ERAP1 HTS inh)
Cc1nc2c(C#N)c[nH]n2c(=O)c1Cc1ccccc1	rRNA inh HTS -22 (no result: Env fusion inh)
COc1ccc(NC(=O)C2CC(c3c(F)cccc3Cl)=NO2)cc1OC (stereo unspecified)	none
CCOC(=O)Cc1nn(Cc2ccc(Cl)cc2)c(=O)c2ccccc12	none
CCN(C[C@H]1N[C@@](C)(C(=O)OC)[C@H]2C(=O)N(Cc3ccccc3)C(=O)[C@@H]12)C(=O)Nc1ccc(F)cc1	Env fusion inh 57 (no result: PGC1a acetyl inh, ERAP1 HTS inh)
